In ChEMBL document CHEMBL5252639, “Exploration of cytotoxic potential and tubulin polymerization inhibition activity of cis-stilbene-1,2,3-triazole congeners” (RSC Med Chem, 2023):

Legend:
Tubulin (Homo sapiens) = Tubulin (Homo sapiens) (UniProt P68371+Q9H4B7+P0DPH7+P68366+Q13509+Q71U36+P04350+Q3ZCM7+P07437+P68363+Q9BQE3+Q6PEY2+Q13885+Q9BVA1+Q9BUF5); experiment: Inhibition of tubulin polymerization in human HCT-116 cells at 3 uM measured after 1 hr relative to control; format: cell-based
A549 = experiment: Cytotoxicity against human A549 cells assessed as inhibition of cell growth measured for 24 hrs by MTT assay; format: functional, cell-based; conditions: A549, 24 h
Procedure, shortened: (§1)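 Cells were kept at 37 °C with 5% CO2 in suitable medium with 10% FBS and 1% antibiotic-antimycotic, and passaged at 80-90% confluency using 0.25% trypsin/1 mM EDTA. They were seeded at 1×10^3–4×10^3 cells/well and attached overnight. Compounds came from 10 mM DMSO stocks diluted in medium and were applied for 24 h. MTT (0.5 mg/mL) was added for 4 h at 37 °C, formazan was dissolved in DMSO, and absorbance was read at 570 nm.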

BT-474 = experiment: Cytotoxicity against human BT-474 cells assessed as inhibition of cell growth measured for 24 hrs by MTT assay; format: functional, cell-based; conditions: BT-474, 24 h; procedure, shortened: as §1
B16-F10 = experiment: Cytotoxicity against mouse B16-F10 cells assessed as inhibition of cell growth measured for 24 hrs by MTT assay; format: functional, cell-based; conditions: B16-F10, 24 h; procedure, shortened: as §1
HCT-116 [1] = experiment: Cytotoxicity against human HCT-116 cells assessed as inhibition of cell growth measured for 24 hrs by MTT assay; format: functional, cell-based; conditions: HCT-116, 24 h; procedure, shortened: as §1
HCT-116 [2] = experiment: Induction of morphological change in human HCT-116 cells assessed as change in cell shape incubated for 24 hrs by phase contrast microscopic analysis; format: functional, cell-based; conditions: dose 1.62-6.5 µM
Procedure, shortened: (§2)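 HCT-116 plated at 1 × 10^6 cells/mL in RPMI + 10% FBS and allowed to adhere 24 h at 37 °C, 5% CO2. […] After 24 h, morphology imaged by phase-contrast microscopy at 20X.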

HCT-116 [3] = experiment: Induction of morphological change in human HCT-116 cells assessed as cell rounding incubated for 24 hrs by phase contrast microscopic analysis; format: functional, cell-based; conditions: dose 1.62-6.5 µM; procedure, shortened: as §2
HCT-116 [4] = experiment: Induction of morphological change in human HCT-116 cells assessed as cell detachment incubated for 24 hrs by phase contrast microscopic analysis; format: functional, cell-based; procedure, shortened: as §2
HCT-116 [5] = experiment: Induction of apoptosis in human HCT-116 cells assessed as horseshoe shaped nuclei measured for 24 hrs by DAPI staining based microscopic analysis; format: functional, cell-based; conditions: dose 1.62-6.5 µM
Procedure, shortened: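 Then PBS wash, 4% paraformaldehyde fixation 30 min, 0.1% Triton X permeabilisation 15 min, 1 µM DAPI 15 min, PBS wash. Imaged by fluorescence microscopy (ex 350/em 460 nm), 20X.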

HCT-116 [6] = experiment: Induction of apoptosis in human HCT-116 cells assessed as viable cells at 0.55 uM measured after 24 hrs by Annexin V-FITC/propidium iodide staining based flow cytometry (reference value: 99.71%); format: functional; conditions: read-out: Activity
HCT-116 [7] = experiment: Induction of apoptosis in human HCT-116 cells assessed as early apoptotic cells at 0.55 uM measured after 24 hrs by Annexin V-FITC/propidium iodide staining based flow cytometry (reference value: 0.28%); format: functional
HCT-116 [8] = experiment: Induction of apoptosis in human HCT-116 cells assessed as late apoptotic cells at 0.55 uM measured after 24 hrs by Annexin V-FITC/propidium iodide staining based flow cytometry (reference value: 0.00%); format: functional
HCT-116 [9] = experiment: Induction of apoptosis in human HCT-116 cells assessed as necrotic cells at 0.55 uM measured after 24 hrs by Annexin V-FITC/propidium iodide staining based flow cytometry (reference value: 0.00%); format: functional
HCT-116 [10] = experiment: Induction of cell cycle arrest in human HCT-116 cells assessed as accumulation of cells at G0/G1 phase at 0.55 uM […] by PI staining based flow cytometry analysis relative to control (reference value: 70.34%); format: functional
HCT-116 [11] = experiment: Induction of cell cycle arrest in human HCT-116 cells assessed as accumulation of cells at S phase at 0.55 uM measured after 24 hrs by PI staining based flow cytometry analysis relative to control (reference value: 5.55%)
HCT-116 [12] = experiment: Induction of cell cycle arrest in human HCT-116 cells assessed as accumulation of cells at G2/M phase at 0.55 uM measured after 24 hrs by PI staining based flow cytometry analysis relative to control (reference value: 15.61%)

Compound | IC50 (A549) [µM] | IC50 (BT-474) [µM] | IC50 (B16-F10) [µM] | IC50 (HCT-116 [1]) [µM] | other results
CC(=O)O[C@H]1C(=O)[C@@]2(C)[C@H]([C@H](OC(=O)c3ccccc3)[C@]3(O)C[C@H](OC(=O)[C@H](O)[C@@H](NC(=O)c4ccccc4)c4ccccc4)C(C)=C1C3(C)C)[C@]1(OC(C)=O)CO[C@@H]1C[C@@H]2O |  |  |  |  | inhibition (Tubulin (Homo sapiens)): 49.5%
COc1ccc(/C=C(/C(=O)OCc2cn(Cc3ccc([N+](=O)[O-])cc3)nn2)c2ccc(OC)c(OC)c2)cc1OC | 36.8 | 28.4 | 17.5 | 35 | 
COc1ccc(C(=O)Cn2cc(COC(=O)/C(=C/c3ccc(OC)c(OC)c3)c3ccc4c(c3)OCO4)nn2)cc1 | 31.3 | > 50 | 37.7 | > 50 | 
COc1ccc(/C=C(/C(=O)OCc2cn(Cc3cc(C)ccc3C)nn2)c2ccc(OC)c(OC)c2)cc1OC | > 50 | 20.1 | 40.8 | 49.9 | 
COc1ccc(/C=C(/C(=O)OCc2cn(CC(=O)c3ccc(Cl)c(Cl)c3)nn2)c2ccc3c(c2)OCO3)cc1OC | 25.5 | > 50 | 41.6 | > 50 | 
COc1ccc(/C=C(/C(=O)OCc2cn(CC(=O)c3ccc(Cl)cc3)nn2)c2ccc(OC)c(OC)c2)cc1OC | 38.6 | > 50 | > 50 | 31.9 | 
COc1ccc(/C=C(/C(=O)OCc2cn(CC(=O)c3ccc(Cl)c(Cl)c3)nn2)c2ccc(OC)c(OC)c2)cc1OC | 37 | 47.5 | 29.6 | 26.5 | 
COc1ccc(/C=C(/C(=O)OCc2cn(CC(=O)c3ccccc3)nn2)c2ccc3c(c2)OCO3)cc1OC | 30.8 | > 50 | 30.9 | > 50 | 
COc1ccc(/C=C(/C(=O)OCc2cn(CC(=O)c3ccccc3)nn2)c2ccc(OC)c(OC)c2)cc1OC | 38.2 | 16.2 | 40.2 | 23.5 | 
COc1ccc(/C=C(/C(=O)OCc2cn(Cc3ccccc3)nn2)c2ccc(OC)c(OC)c2)cc1OC | 32.7 | 14.9 | 16.1 | 20.2 | 
COc1ccc(/C=C(/C(=O)OCc2cn(CC(=O)c3ccc(Br)cc3)nn2)c2ccc(OC)c(OC)c2)cc1OC | 42.9 | > 50 | > 50 | 35.8 | 
COc1ccc(/C=C(/C(=O)OCc2cn(CC(=O)c3ccc(Cl)cc3)nn2)c2ccc3c(c2)OCO3)cc1OC | 37.3 | > 50 | 28.9 | > 50 | 
COc1ccc(/C=C(/C(=O)OCc2cn(Cc3ccccc3F)nn2)c2ccc(OC)c(OC)c2)cc1OC | 29.2 | 26.2 | 17.4 | 22.1 | 
COc1ccc(/C=C(/C(=O)OCc2cn(Cc3ccccc3[N+](=O)[O-])nn2)c2ccc(OC)c(OC)c2)cc1OC | 41 | 40.8 | 39.5 | 38.1 | 
COc1ccc(/C=C(/C(=O)OCc2cn(Cc3cccc(Cl)c3)nn2)c2ccc(OC)c(OC)c2)cc1OC | > 50 | > 50 | 22.8 | 21.2 | 
COc1ccc(C(=O)Cn2cc(COC(=O)/C(=C/c3ccc(OC)c(OC)c3)c3ccc(OC)c(OC)c3)nn2)cc1 | 41.9 | 47.5 | 14.1 | 18 | 
COc1ccc(/C=C(/C(=O)OCc2cn(CC(=O)c3ccc(C)cc3)nn2)c2ccc(OC)c(OC)c2)cc1OC | 41.7 | 40.7 | > 50 | 33.4 | 
COc1ccc(/C=C(/C(=O)OCc2cn(Cc3ccc(C)cc3)nn2)c2ccc(OC)c(OC)c2)cc1OC | 12.4 | 12.4 | 1.73 | 21.1 | 
COc1cc2c(c(OC)c1OC)-c1ccc(OC)c(=O)cc1[C@@H](NC(C)=O)CC2 [COLCHICINE] | 0.89 | 12.5 |  | 0.55 | Activity (HCT-116 [2]): Dose-Dependent Effect; Activity (HCT-116 [3]): Dose-Dependent Effect; Activity (HCT-116 [4]): Dose-Dependent Effect; Activity (HCT-116 [5]): Dose-Dependent Effect; viability at 0.55 µM (HCT-116 [6]): 31.1%; Activity (HCT-116 [7]): 10.32%; Activity (HCT-116 [8]): 61.81%; Activity (HCT-116 [9]): 6.78%; Activity (HCT-116 [10]): 54.45%; Activity (HCT-116 [11]): 6.61%; Activity (HCT-116 [12]): 40.57%
COc1ccc(/C=C(/C(=O)OCc2cn(Cc3ccc(F)cc3)nn2)c2ccc(OC)c(OC)c2)cc1OC | 28.9 | 17.1 | 2.37 | 21.6 | 
COc1ccc(/C=C(/C(=O)OCc2cn(Cc3ccc(Br)cc3)nn2)c2ccc(OC)c(OC)c2)cc1OC | 15.2 | 20.7 | 1.53 | 25.3 | 
